Laboratory results taken from ChEMBL document CHEMBL2062453, “Lead optimization through VLAK protocol: new annelated pyrrolo-pyrimidine derivatives as antitumor agents” (2012).

Legend:
Assay type in all cases: functional
[1] = test system: MOLT-4; test: Cytotoxicity against human MOLT4 cells assessed as cell growth at 10 uM after 48 hrs by SRB assay relative to control; settings: MOLT-4, 48 h, read-out: Activity
[2] = test system: SR; test: Cytotoxicity against human SR cells assessed as cell growth at 10 uM after 48 hrs by SRB assay relative to control; settings: read-out: Activity
Outline: (§1)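 NCI single-dose primary screen across about 60 human tumour lines. Each line was inoculated and preincubated on microtiter plates, then exposed to one concentration of agent for 48 h. Growth is reported as percent growth (G%) of treated cells versus untreated control cells.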

[3] = test system: A549; test: Cytotoxicity against human A549 cells assessed as cell growth at 10 uM after 48 hrs by SRB assay relative to control; settings: A549, 48 h, read-out: Activity
Outline: (§2)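 NCI primary screen of about 60 human tumour lines. Cells inoculated and preincubated, then a single test concentration added and cultures incubated 48 h. Result given as percent growth (G%) of treated versus untreated control cells.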

[4] = test system: EKVX; test: Cytotoxicity against human EKVX cells assessed as cell growth at 10 uM after 48 hrs by SRB assay relative to control; settings: read-out: Activity; outline: as §2
[5] = test system: NCI-H226; test: Cytotoxicity against human NCI-H226 cells assessed as cell growth at 10 uM after 48 hrs by SRB assay relative to control; settings: NCI-H226, 48 h, read-out: Activity
[6] = test system: NCI-H322M; test: Cytotoxicity against human NCI-H322M cells assessed as cell growth at 10 uM after 48 hrs by SRB assay relative to control; settings: read-out: Activity
[7] = test system: NCI-H460; test: Cytotoxicity against human NCI-H460 cells assessed as cell growth at 10 uM after 48 hrs by SRB assay relative to control; settings: NCI-H460, 48 h, read-out: Activity
[8] = test system: HCC 2998; test: Cytotoxicity against human HCC2998 cells assessed as cell growth at 10 uM after 48 hrs by SRB assay relative to control; settings: HCC 2998, 48 h, read-out: Activity; outline: as §2
[9] = test system: HCT-116; test: Cytotoxicity against human HCT116 cells assessed as cell growth at 10 uM after 48 hrs by SRB assay relative to control; settings: HCT-116, 48 h, read-out: Activity; outline: as §2
[10] = test system: HCT-15; test: Cytotoxicity against human HCT15 cells assessed as cell growth at 10 uM after 48 hrs by SRB assay relative to control; settings: HCT-15, 48 h, read-out: Activity; outline: as §2
[11] = test system: KM12; test: Cytotoxicity against human KM12 cells assessed as cell growth at 10 uM after 48 hrs by SRB assay relative to control; settings: KM12, 48 h, read-out: Activity; outline: as §2
[12] = test system: SF-268; test: Cytotoxicity against human SF268 cells assessed as cell growth at 10 uM after 48 hrs by SRB assay relative to control; settings: SF-268, 48 h, read-out: Activity
[13] = test system: SF-295; test: Cytotoxicity against human SF295 cells assessed as cell growth at 10 uM after 48 hrs by SRB assay relative to control; settings: SF-295, 48 h, read-out: Activity
[14] = test system: SF-539; test: Cytotoxicity against human SF539 cells assessed as cell growth at 10 uM after 48 hrs by SRB assay relative to control; settings: SF-539, 48 h, read-out: Activity
[15] = test system: SNB-75; test: Cytotoxicity against human SNB75 cells assessed as cell growth at 10 uM after 48 hrs by SRB assay relative to control; settings: SNB-75, 48 h, read-out: Activity
[16] = test system: U-251; test: Cytotoxicity against human U251 cells assessed as cell growth at 10 uM after 48 hrs by SRB assay relative to control; settings: U-251, 48 h, read-out: Activity; outline: as §1
[17] = test system: LOX IMVI; test: Cytotoxicity against human LOXIMVI cells assessed as cell growth at 10 uM after 48 hrs by SRB assay relative to control; settings: read-out: Activity; outline: as §2
[18] = test system: SK-MEL-2; test: Cytotoxicity against human SK-MEL-2 cells assessed as cell growth at 10 uM after 48 hrs by SRB assay relative to control; settings: SK-MEL-2, 48 h, read-out: Activity
[19] = test system: SK-MEL-28; test: Cytotoxicity against human SK-MEL-28 cells assessed as cell growth at 10 uM after 48 hrs by SRB assay relative to control; settings: SK-MEL-28, 48 h, read-out: Activity
[20] = test system: OVCAR-4; test: Cytotoxicity against human OVCAR4 cells assessed as cell growth at 10 uM after 48 hrs by SRB assay relative to control; settings: OVCAR-4, 48 h, read-out: Activity
[21] = test system: OVCAR-5; test: Cytotoxicity against human OVCAR5 cells assessed as cell growth at 10 uM after 48 hrs by SRB assay relative to control; settings: OVCAR-5, 48 h, read-out: Activity
[22] = test system: NCI/ADR-RES; test: Cytotoxicity against human NCI/ADR-RES cells assessed as cell growth at 10 uM after 48 hrs by SRB assay relative to control; settings: read-out: Activity
[23] = test system: SK-OV-3; test: Cytotoxicity against human SKOV3 cells assessed as cell growth at 10 uM after 48 hrs by SRB assay relative to control; settings: SK-OV-3, 48 h, read-out: Activity
[24] = test system: A498; test: Cytotoxicity against human A498 cells assessed as cell growth at 10 uM after 48 hrs by SRB assay relative to control; settings: A498, 48 h, read-out: Activity; outline: as §2
[25] = test system: ACHN; test: Cytotoxicity against human ACHN cells assessed as cell growth at 10 uM after 48 hrs by SRB assay relative to control; settings: read-out: Activity; outline: as §2
[26] = test system: RXF 393; test: Cytotoxicity against human RXF393 cells assessed as cell growth at 10 uM after 48 hrs by SRB assay relative to control; settings: RXF 393, 48 h, read-out: Activity
[27] = test system: TK-10; test: Cytotoxicity against human TK10 cells assessed as cell growth at 10 uM after 48 hrs by SRB assay relative to control; settings: TK-10, 48 h, read-out: Activity; outline: as §1
[28] = test system: UO-31; test: Cytotoxicity against human UO31 cells assessed as cell growth at 10 uM after 48 hrs by SRB assay relative to control; settings: UO-31, 48 h, read-out: Activity; outline: as §1
[29] = test system: PC-3; test: Cytotoxicity against human PC3 cells assessed as cell growth at 10 uM after 48 hrs by SRB assay relative to control; settings: PC-3, 48 h, read-out: Activity
[30] = test system: DU-145; test: Cytotoxicity against human DU145 cells assessed as cell growth at 10 uM after 48 hrs by SRB assay relative to control; settings: DU-145, 48 h, read-out: Activity; outline: as §2
[31] = test system: MCF7; test: Cytotoxicity against human MCF7 cells assessed as cell growth at 10 uM after 48 hrs by SRB assay relative to control; settings: MCF7, 48 h, read-out: Activity; outline: as §2
[32] = test system: MDA-MB-231; test: Cytotoxicity against human MDA-MB-231 cells assessed as cell growth at 10 uM after 48 hrs by SRB assay relative to control; settings: MDA-MB-231, 48 h, read-out: Activity; outline: as §2
[33] = test system: MDA-MB-468; test: Cytotoxicity against human MDA-MB-468 cells assessed as cell growth at 10 uM after 48 hrs by SRB assay relative to control; settings: MDA-MB-468, 48 h, read-out: Activity

Row | SMILES | growth at 10 µM [1] | growth at 10 µM [3] | growth at 10 µM [4] | growth at 10 µM [5] | growth at 10 µM [6] | growth at 10 µM [7] | growth at 10 µM [8] | growth at 10 µM [9] | growth at 10 µM [10] | growth at 10 µM [11] | growth at 10 µM [12] | growth at 10 µM [13] | growth at 10 µM [14] | growth at 10 µM [15] | growth at 10 µM [16] | growth at 10 µM [17] | growth at 10 µM [18] | growth at 10 µM [19] | growth at 10 µM [20] | growth at 10 µM [21] | other results
1 | CCOC(=O)CCCn1c(C)c(C)c2c1N=C(SC)N1CC(=O)N=C21 | 98% | 102% | 104% | 113% | 111% | 110% | 129% | 111% | 108% | 154% | 132% | 113% | 95% | 90% | 105% | 101% | 113% | 114% | 100% | 125% | growth at 10 µM [2]: 119%; growth at 10 µM [22]: 112%; growth at 10 µM [23]: 127%; growth at 10 µM [24]: 115%; growth at 10 µM [25]: 110%; growth at 10 µM [26]: 121%; growth at 10 µM [27]: 135%; growth at 10 µM [28]: 81%; growth at 10 µM [29]: 103%; growth at 10 µM [30]: 149%; growth at 10 µM [31]: 96%; growth at 10 µM [32]: 112%; growth at 10 µM [33]: 55%
2 | CSC1=Nc2c(c(C)c(C)n2CCCC(=O)O)C2=NC(=O)CN12 | 103% | 117% | 105% | 110% | 112% | 105% | 118% | 111% | 114% | 112% | 114% | 122% | 86% | 111% | 107% | 93% | 111% | 110% | 104% | 117% | growth at 10 µM [2]: 122%; growth at 10 µM [22]: 114%; growth at 10 µM [23]: 113%; growth at 10 µM [24]: 86%; growth at 10 µM [25]: 108%; growth at 10 µM [26]: 122%; growth at 10 µM [27]: 121%; growth at 10 µM [28]: 88%; growth at 10 µM [29]: 98%; growth at 10 µM [30]: 118%; growth at 10 µM [31]: 95%; growth at 10 µM [32]: 100%; growth at 10 µM [33]: 97%
3 | CSC1=Nc2c(c(C)c(-c3ccccc3)n2CCCC(=O)O)C2=NC(=O)CN12 | 87% | 101% | 95% | 107% | 131% | 102% | 106% | 96% | 95% | 100% | 96% | 105% | 92% | 83% | 90% | 77% | 117% | 84% | 92% | 98% | growth at 10 µM [22]: 98%; growth at 10 µM [23]: 114%; growth at 10 µM [24]: 109%; growth at 10 µM [25]: 89%; growth at 10 µM [26]: 96%; growth at 10 µM [27]: 135%; growth at 10 µM [28]: 82%; growth at 10 µM [29]: 94%; growth at 10 µM [30]: 116%; growth at 10 µM [31]: 94%; growth at 10 µM [32]: 107%; growth at 10 µM [33]: 90%
